According to article PMC5679024 (ACS chemical neuroscience, 2017):
Non-standard residues stand in square brackets, D forms with d. Residues, ends and D or L forms follow the SMILES beside them.

B1: mMC3R with C-terminal NanoLuc or HaloTag (NanoBRET constructs) (receptor, mouse, UniProt P33033 1-323, looked up)
chain: MNSSCCLSSVSPMLPNLSEHPAAPPASNRSGSGFCEQVFIKPEVFLALGIVSLMENILVILAVVRNGNLHSPMYFFLCSLAAADMLVSLSNSLETIMIAVINSDSLTLEDQFIQHMDNIFDSMICISLVASICNLLAIAIDRYVTIFYALRYHSIMTVRKALTLIGVIWVCCGICGVMFIIYSESKMVIVCLITMFFAMVLLMGTLYIHMFLFARLHVQRIAVLPPAGVVAPQQHSCMKGAVTITILLGVFIFCWAPFFLHLVLIITCPTNPYCICYTAHFNTYLVLIMCNSVIDPLIYAFRSLELRNTFKEILCGCNSMNLG
B2: mMC4R with C-terminal NanoLuc or HaloTag (NanoBRET constructs) (receptor, mouse, UniProt P56450 1-332, looked up)
chain: MNSTHHHGMYTSLHLWNRSSYGLHGNASESLGKGHPDGGCYEQLFVSPEVFVTLGVISLLENILVIVAIAKNKNLHSPMYFFICSLAVADMLVSVSNGSETIVITLLNSTDTDAQSFTVNIDNVIDSVICSSLLASICSLLSIAVDRYFTIFYALQYHNIMTVRRVGIIISCIWAACTVSGVLFIIYSDSSAVIICLISMFFTMLVLMASLYVHMFLMARLHIKRIAVLPGTGTIRQGTNMKGAITLTILIGVFVVCWAPFFLHLLFYISCPQNPYCVCFMSHFNLYLILIMCNAVIDPLIYALRSQELRKTFKEIICFYPLGGICELSSRY

Key:
male mice = assay: ICV fasting-refeeding paradigm, energy homeostasis in TSE metabolic cages; assay type: in vivo, mouse; conditions: 5 nmol ICV
Summary of the method: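 Cannula-validated male mice were acclimated for one week in sealed TSE metabolic home cages (12 h light/dark, 23–25 °C) and tested in a cross-over design. Food was removed at lights out for a 22 h fast. At t=0, 2 h before lights out, mice received 5 nmol test compound or saline ICV and food was returned. Mice were watched visually for ≥2 h after dosing.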

[1] = In vitro mouse serum stability assay; assay type: in vitro ADME; conditions: for half-life / remaining at 0.5 h: serum
[2] = target: mouse melanocortin 4 receptor, wildtype mMC4R, stably expressed on HEK293 cells (mouse) (UniProt P56450)
[3] = target: mouse melanocortin 3 receptor, mMC3R-Flag, stably expressed on HEK293 cells (mouse) (UniProt P33033)
FRET or BRET = target: the molecule itself; assay: FRET or BRET
[4] = target: B1; assay: FRET or BRET

CC(=O)N[C@@H](Cc1cnc[nH]1)C(=O)N[C@H](Cc1ccccc1)C(=O)N[C@@H](CCCN=C(N)N)C(=O)N[C@@H](Cc1c[nH]c2ccccc12)C(N)=O [CJL-1-14, Ac-His-DPhe-Arg-Trp-NH2]
adverse reactions, visual monitoring (male mice; at least 2 hours post treatment): no adverse reactions
ambulatory activity (male mice; fasting-refeeding): No significant effects
remaining at 72 h, 10 µM ([1]; mouse serum): 12%
half-life [1]: 1010 min

α-MSH (peptide)
Agonist cAMP Based Alpha Screen Results EC50 (nM), stable mMC4R cells [2]: 3.1 nM
Agonist cAMP Based Alpha Screen Results EC50 (nM), stable mMC3R cells [3]: 0.21 nM

CC(=O)N[C@@H](Cc1cnc[nH]1)C(=O)N[C@H](Cc1ccccc1)C(=O)N[C@@H](CCCNC(=N)N)C(=O)N[C@@H](Cc1c[nH]c2ccccc12)C(=O)N1CCC[C@H]1C(=O)NCC(=O)N1CCC[C@H]1C(=O)NCC(=O)N1CCC[C@H]1C(=O)NCC(=O)N1CCC[C@H]1C(=O)NCC(=O)N1CCC[C@H]1C(=O)NCC(=O)N1CCC[C@H]1C(=O)NCC(=O)N[C@@H](Cc1cnc[nH]1)C(=O)N[C@H](Cc1ccccc1)C(=O)N[C@@H](CCCNC(=N)N)C(=O)N[C@@H](Cc1c[nH]c2ccccc12)C(N)=O [CJL-1-31, Ac-His-DPhe-Arg-Trp-(Pro-Gly)6-His-DPhe-Arg-Trp-NH2] (Ac-H[dF]RWPGPGPGPGPGPGH[dF]RW-NH2)
half-life [1]: 6 min
remaining at 0.5 h [1]: ≤ 2%

N=C(N)NCCC[C@H](NC(=O)[C@@H](Cc1ccccc1)NC(=O)[C@H](Cc1cnc[nH]1)NC(=O)CNC(=O)[C@@H]1CCCN1C(=O)CNC(=O)[C@@H]1CCCN1C(=O)CNC(=O)[C@@H]1CCCN1C(=O)CNC(=O)[C@@H]1CCCN1C(=O)CNC(=O)[C@@H]1CCCN1C(=O)CNC(=O)[C@@H]1CCCN1)C(=O)N[C@@H](Cc1c[nH]c2ccccc12)C(N)=O [CJL-1-41, (Pro-Gly)6-His-DPhe-Arg-Trp-NH2] (H-PGPGPGPGPGPGH[dF]RW-NH2)
half-life [1]: 6 min
remaining at 0.5 h [1]: ≤ 2%

CC(=O)N[C@@H](Cc1cnc[nH]1)C(=O)N[C@H](Cc1ccccc1)C(=O)N[C@@H](CCCNC(=N)N)C(=O)N[C@@H](Cc1c[nH]c2ccccc12)C(=O)N1CCC[C@H]1C(=O)NCC(=O)N1CCC[C@H]1C(=O)NCC(=O)N1CCC[C@H]1C(=O)NCC(=O)N1CCC[C@H]1C(=O)NCC(=O)N1CCC[C@H]1C(=O)NCC(=O)N1CCC[C@H]1C(=O)NCC(N)=O [CJL-5-35-1, Ac-His-DPhe-Arg-Trp-(Pro-Gly)6-NH2] (Ac-H[dF]RWPGPGPGPGPGPG-NH2)
half-life [1]: 6 min
remaining at 0.5 h [1]: ≤ 2%

B1
BRET ratio (FRET or BRET): 90 mBU

B2
BRET ratio (FRET or BRET): 100 mBU
BRET ratio [4]: 150 mBU
